# MC4R antag cAMP – MC4R antagonists of cAMP signaling, primary screen, cell-based, TR-FRET, antagonist arm of biased-ligand search | MC4R-expressing cells, MTII-stimulated cAMP, LANCE TR-FRET | inhibition, % at 6.5 µM | 360,000 compounds, 0.48% hits | AID 540295, 2011;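 active = inhibition above its plate's cutoff, the mean of tested wells on that plate plus 3 SD, cut at about 29% in these data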;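 also: 0% = Melanotan II alone and 100% = Melanotan II plus saturating MCL0020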
# Target sequence (P32245 whole entry, looked up): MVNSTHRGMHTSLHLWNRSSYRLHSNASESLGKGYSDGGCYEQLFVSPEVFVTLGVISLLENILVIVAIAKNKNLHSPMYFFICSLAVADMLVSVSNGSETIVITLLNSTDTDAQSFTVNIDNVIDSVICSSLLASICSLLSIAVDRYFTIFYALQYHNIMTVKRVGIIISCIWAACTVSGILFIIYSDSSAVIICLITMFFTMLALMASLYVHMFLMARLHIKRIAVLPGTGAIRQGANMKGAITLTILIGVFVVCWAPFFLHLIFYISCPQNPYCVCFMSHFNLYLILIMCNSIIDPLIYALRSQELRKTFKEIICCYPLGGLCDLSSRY
#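 System: U2OS cells stably expressing human melanocortin 4 receptor (MC4R). Reagent: Melanotan II challenge after compound preincubation. Doses: 6.5 µM. Times: 30-min compound, 1-h challenge, 1-h detection, room temperature. Measured by: TR-FRET with Eu-cAMP and labeled anti-cAMP, 671 nm. Replicates: singlicate.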
# MC4R ag barr – MC4R agonists recruiting beta-arrestin, primary screen, cell-based, luminescence, agonist arm of biased-ligand search. activation, % at 8.9 µM. U2OS MC4R beta-arrestin complementation; percent of melanotan II response, DMSO zero. 360,000 compounds, 0.98% hits. Melanocortin receptor 4 (Homo sapiens), P32245;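 active = activation above a per-plate cutoff, the mean activation of sample wells on that plate plus 3 SD, cut at about 8% in these data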
# AI-2 QS modul – Vibrio harveyi AI-2 quorum sensing modulators, primary screen, JMH597 strain, luminescence/OD600 ratio; AID 2094, 2009; Vibrio harveyi JMH597 AI-2 luminescence/OD600 ratio, 9 h; stronger effect = lower value; strain lacks LuxN and CqsS sensors; 0 = neutral-control median; 300,000 compounds, 0.4% hits; activity change, % at 7.5 µM; in the data active = activity change below about -75%, passing the limit was not always enough;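 also: luminescence divided by OD600 gain over 9 h not by final OD600 alone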
# NTR1 ag – agonists of human NTR1, primary screen, imaging, U2OS cells, beta-arrestin-GFP, high content; Neurotensin receptor type 1 (Homo sapiens), P30989; NTR1-U2OS beta-arrestin-GFP spot imaging, agonist mode; activation, % at 20 µM; 330,000 compounds, 0.17% hits; AID 493036, 2011;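 active = activation at or above 40% of the spot to cytoplasm intensity ratio, with at least 20 cells analyzed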;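 also: 0% = DMSO without peptide and 100% = 100 nM NTR1 peptide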
# U2OS cAMP counter – nonselective cAMP signaling inhibitors, parental cells, counter-screen for MC4R biased antagonist project, cell-based, TR-FRET, U2OS, forskolin, triplicate; LANCE TR-FRET; 1,600 compounds, 26% hits; AID 602193, 2012; shares compounds with MC4R antag cAMP; inhibition, % at 6.5 µM;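 active = mean inhibition over triplicates above the low-control well mean plus 3 SD, set per campaign, cut at about 13% in these data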;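 also: signal is single emission at 671 nm which falls as cellular cAMP rises; 0% = forskolin-stimulated wells and 100% = buffer without forskolin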
# MC4R cAMP antag – MC4R cAMP antagonists, retest, confirmation, cell-based, TR-FRET | AID 602195, 2012 | shares compounds with MC4R antag cAMP | 1,600 compounds, 27% hits | inhibition, % at 6.5 µM | MC4R-expressing cells, MTII-stimulated cAMP; in the data active = inhibition above about 29%;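 also: 0% = agonist stimulated wells alone and 100% = agonist stimulated wells plus saturating reference antagonist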
# * marks the source's active call; other numbers are inactive results; · = no result shown. This is a sample that favours compounds with a hit; in the whole collection about 1.8% have one here.
SMILES,MC4R antag cAMP,MC4R ag barr,AI-2 QS modul,NTR1 ag,U2OS cAMP counter,MC4R cAMP antag
Cc1n[nH]c(=S)n1/N=C/c1ccc(OCc2ccc(Cl)cc2Cl)cc1,5,-1,17,15,·,·
CCOC(=O)Cn1c(=O)oc2cc(S(=O)(=O)N3CCc4ccccc43)ccc21,30*,1,45,9,11,13
CC(=O)OC1CCC2(C)C(CCC3C4CC=C(C(C)=O)C4(C)OC(=O)CC32)C1 (stereo not given),42*,-2,·,·,31*,-20
O=C(NCC(O)c1ccccc1)c1cccs1 (stereo not given),16,1,-4,0,·,·
N#Cc1ccsc1NC(=O)c1cccc([N+](=O)[O-])c1,-2,-2,23,2,·,·
Cc1ccc(NC2CCCN(C(=O)c3ccnc(Cl)c3)C2)cc1C (stereo not given),12,-2,8,1,·,·
O=C(COC(=O)C12CC3CC(CC(Cl)(C3)C1)C2)Nc1ccc2[nH]c(=O)[nH]c2c1,1,0,·,3,·,·
O=C(O)c1cc(S(=O)(=O)NC(Cc2c[nH]c3ccccc23)C(=O)O)ccc1Cl (stereo not given),0,-1,18,0,·,·
CC(=O)c1cccc(NC(=S)NC(=O)c2ccccc2Cl)c1,30*,-1,15,0,2,7
Cc1cc2nc(CSc3ccc(Cl)cc3)cc(=O)n2[nH]1,29*,1,40,0,-3,-7
Cc1cc(NC(=O)CSc2nc3c(c(-c4cccnc4)c2C#N)CCC3)no1,47*,3,26,2,19*,57*
O=C(COC(=O)c1n[nH]c(=O)c2ccccc12)Nc1ccccc1,-4,-1,·,-1,·,·
Cc1onc(-c2ccccc2Cl)c1C(=O)NNC(=O)c1nn(C)cc1Cl,36*,0,25,0,-3,-13
COc1ccccc1C(CNC(=O)CNC(=O)c1ccccc1Cl)N1CCCC1 (stereo not given),-1,-2,·,-1,·,·
COc1ccccc1NC(=O)CSc1nc2ncccc2[nH]1,7,2,15,-1,·,·
COc1ccc(/C=C2\C(=O)ON=C2c2ccccc2)cc1OC,31*,-1,12,0,2,-4
CN(c1ccc(OCC(=O)OCC(=O)Nc2ccc(Br)cc2)cc1)S(=O)(=O)c1cccs1,29*,-1,11,1,10,31*
CN(Cc1ccccc1)c1nc(N)nc(Cl)c1C=O,34*,-1,14,8,17*,8
O=C(c1ccc(F)cc1)C1CCN(Cc2ccc(F)cc2)CC1,14,0,-8,0,·,·
CC(C)[C@H](NC(=O)OC(C)(C)C)c1nnc(S(=O)(=O)Cc2c(F)cccc2Cl)o1,64*,-3,20,33,27*,34*
CN(C)c1nccc(Nc2ccccc2)c1C#N,-7,-2,14,-1,·,·
Cc1c(NC(=O)c2cc(-c3ccccc3)nc3ccccc23)c(=O)n(-c2ccccc2)n1C,25,1,·,0,·,·
COc1ccc(S(=O)(=O)N(C)CC(=O)Nc2ccc(C(N)=O)cc2)cc1OC,12,-1,8,0,·,·
COc1ccc(C(=O)OCC(=O)NCCCc2ccccc2)c(OC)c1,2,-1,2,0,·,·
COc1ccc(C(=O)OCCN=C2NS(=O)(=O)c3ccccc32)cc1OC,30*,2,-6,0,-1,-10
SMILES,MC4R antag cAMP,MC4R ag barr,AI-2 QS modul,NTR1 ag,U2OS cAMP counter,MC4R cAMP antag
CN(C(=O)COC(=O)/C=C/c1ccc2ccccc2n1)C1CCS(=O)(=O)C1 (stereo not given),-8,-1,16,2,·,·
O=C(Nc1ccccc1Cl)c1c(F)c(F)c(F)c(F)c1F,37*,2,3,4,49*,77*
Cc1ccc(S(=O)(=O)NC2CC(C)(C)NC(C)(C)C2)cc1C,2,0,·,-2,·,·
O=Nc1c(O)c2ccccc2c2ccccc12,1,4,-36,·,·,·
CC(C)Cc1nc2oc3c(Cl)ncnc3c2c2c1CCCC2,46*,-2,22,34,14*,32*
COc1ccc(CN(C)S(=O)(=O)c2nnc(NC(=O)c3ccccc3OC)s2)cc1OC,2,0,-6,2,·,·
COc1ccccc1-c1n[nH]c(=S)o1,21,-2,·,0,·,·
O=C1CCCC(=O)N1c1ccc(O)cc1,-9,-2,12,-2,·,·
CCOC(=O)c1sc(NC(=O)c2ccc(S(=O)(=O)N3CCCCCC3)cc2)nc1-c1ccccc1,32*,-1,8,4,-6,0
COc1ccc(-c2noc(CN(C)CCC3CCCCO3)n2)cc1 (stereo not given),32*,-1,14,0,-4,-10
CCC(NC(=O)c1cc(COc2ccc(F)cc2Cl)on1)c1ccncc1 (stereo not given),-4,4,8,1,·,·
CC(C)(C)NC(=O)NC(=O)Cn1cc(C(F)(F)F)ccc1=O,7,-1,10,1,·,·
CS(=O)(=O)c1nc(-c2ccc(Br)cc2)cc(-c2ccccc2)c1C#N,43*,4,-13,15,25*,65*
O=C(c1c(F)cccc1F)N(C1CCCCC1)C1CCCCC1,8,3,4,4,·,·
CC(=O)c1cn(CC(=O)NCc2ccc3c(c2)OCO3)c2ccccc12,31*,-2,12,2,2,2
O=S(=O)(NCc1ccco1)c1cnc(Cl)c(Br)c1,42*,-2,20,16,30*,67*
O=S(=O)(/C(=C/c1ccc(C(F)(F)F)cc1)c1nc2ccccc2[nH]1)c1ccccc1,35*,-2,9,·,13*,48*
CCOC(=O)c1cnc2ccccc2c1Nc1cccc(C(=O)O)c1,39*,0,41,1,13*,20
